Assay outcomes from PubChem BioAssay.
TRPC4 potent – TRPC4 (mouse) allosteric potentiation; B-score at 10 µM; 310,000 compounds, 0.42% hits; HEK293 TRPC4beta/mu-opioid, DAMGO EC20, Fluo-4 Ca2+ flux; active compounds read high;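 active = B-score of calcium response area above 5 SD of library B-scores, with initial fluorescence ratio within 5 SD of library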;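 note: B-score of integrated fluorescence ratio over time as area under calcium response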
TRPC6 act – activators of mouse TRPC6 channel | AID 2550 | 310,000 compounds, 0.13% hits | B-score at 10 µM | HEK293-TRPC6 membrane potential dye fluorescence; active compounds read high;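 active = B-score of the integrated fluorescence ratio above library mean plus 3 SD, and starting fluorescence ratio within library mean plus 5 SD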;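 note: higher score means more depolarization so channel activation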
TRPC4 block – blocks the mouse TRPC4 cation channel. Q9QUQ5. HEK293 TRPC4beta/mu-opioid, DAMGO-evoked Fluo4 calcium flux; active compounds read low. B-score at 10 µM. 300,000 compounds, 0.39% hits;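 active = B-score over 3 SD under the library average, no early fluorescence shift, positive overall ratio signal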
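System: stable TRPC4beta/mu-opioid receptor HEK293 cells; Dosing: single-point compound dosing; Measured by: Fluo4 Ca2+ flux fluorescence; Read-out basis: per-well B score of integrated baseline-normalized Fluo4 ratio.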
TRPC4 act – TRPC4 (mouse) channel activation; B-score at 10 µM; 310,000 compounds, 0.49% hits; Q9QUQ5; HEK293 TRPC4beta/mu-opioid, Fluo4 calcium fluorescence; active compounds read high;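 active = B-score above 5 SD of library B-scores, and initial fluorescence ratio not above library mean plus 5 SD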;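 note: positive B-score marks a calcium rise read as TRPC4 activation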
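Material: TRPC4beta and mu-opioid receptor HEK293 stable cells | Incubation: 45 min room-temperature Fluo4 loading, 110 s read | Detection: Kinetic Fluo4 calcium fluorescence | Measure: Integrated baseline-normalised fluorescence ratio, converted to per-well B score | Benchmarks: Low control buffer alone, high control maximal DAMGO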
TRPC6 inhibitor – inhibitors of mouse TRPC6 channel; AID 2553; 310,000 compounds, 1.1% hits; Q61143; HEK293-TRPC6, membrane potential dye, ACh-evoked depolarization; active compounds read low; B-score at 10 µM;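 active = B-score under library mean minus 3 SD, initial fluorescence not abnormally high, positive integrated signal ratio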;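 note: B-score derived from integrated fluorescence ratio over the kinetic read; more negative B-score means stronger inhibition of depolarization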
Active calls of the source: *; i = inactive; x = no result given. A selection: hits, their analogues and other compounds. The true share with any hit is near 2.3%.

SMILES	TRPC4 potent	TRPC6 act	TRPC4 block	TRPC4 act	TRPC6 inhibitor
O=C(CC1C(=O)NCCN1C(=O)Nc1ccccc1)Nc1cc(Cl)cc(Cl)c1 (stereo unspecified)	16*	i	i	i	i
Cc1onc(-c2ccccc2)c1C(=O)NNC(=S)NC(=O)/C=C/c1ccccc1	i	i	-7*	59*	i
COc1ccccc1CNS(=O)(=O)c1cc2c3c(c1)CCN3C(=O)CC2	i	i	i	i	i
CCCn1c(=O)c(C(=O)NCC2CCCO2)c(O)c2ccccc21 (stereo unspecified)	16*	i	i	i	i
COc1ccc(C(=O)NNC(=S)NC(=O)c2ccc(Br)o2)cc1OC	i	i	i	i	i
CC(C)Cc1nc(N2CCN(C(=O)c3ccccc3)CC2)c(C#N)c2c1CCC2	13*	i	i	i	i
COc1ccc(C(=O)NCCCCCCNC(=O)c2ccc(OC)cc2)cc1	i	i	i	i	i
COCCNC(=O)/C(C#N)=C/c1ccccc1Br	13*	i	i	i	i
CCOCCCn1c(=NC(=O)c2cccs2)c(C#N)cc2c(=O)n3cccc(C)c3nc21	i	i	i	i	i
Cc1cccc(C)c1NC(=S)NCCc1ccccn1	i	i	i	i	i
Cc1cccc(NC(=S)NC2CC3CCC(C2)N3Cc2ccco2)c1 (stereo unspecified)	i	i	i	i	i
CC1CCCCC1NCC(=O)NCc1ccc(F)cc1 (stereo unspecified)	i	i	i	i	i
Cc1ccc(-c2cc(C(=O)Nc3nccs3)c3ccccc3n2)o1	i	i	-7*	i	i
CN[C@@H]1CC[C@H](c2ccc(Cl)c(Cl)c2)c2ccccc21	14*	i	i	i	i
O=C(CC1C(=O)NCCN1Cc1cccc(Oc2ccccc2)c1)NCCc1ccccn1 (stereo unspecified)	i	i	i	115*	i
CN(C)C(CNc1ccc(C(F)(F)F)cn1)c1ccccc1 (stereo unspecified)	i	i	i	97*	i
O=C(O)c1ccn2c(C(=O)c3ccc(Cl)cc3)c(-c3ccccc3)cc2c1	i	i	-6*	i	i
CCOC(=O)C1CCN(c2nc3cc(OC)ccc3cc2C#N)CC1	i	i	i	i	i
Cn1cnnc1SCC(=O)Nc1ccc(OCc2ccccc2)cc1	i	i	i	i	i
O=C(N/N=C/c1cc2c(cc1Br)OCO2)c1cc2ccccc2o1	i	i	-7*	i	i
CNC[C@@H](Cc1ccccc1)NC[C@@H](CC1CCCCC1)NCCCc1ccccc1	i	i	i	77*	i
Cc1oc(-c2ccc(Cl)cc2)nc1CS(=O)CC(=O)NCCCN1CC(C)CC(C)C1 (stereo unspecified)	i	i	i	54*	i
O=P(COCCOCCOCCOCP(=O)(c1ccccc1)c1ccccc1)(c1ccccc1)c1ccccc1	i	i	i	i	i
CCCN(CCC)CCNC(=O)CCC(=O)Nc1ccc2nc(N3CCN(C)CC3)cc(C)c2c1	i	i	i	87*	i
CCOC(=O)c1c(C)[nH]c(C(=O)N2CCC(C(=O)OCC)CC2)c1C	i	i	i	i	i
SMILES	TRPC4 potent	TRPC6 act	TRPC4 block	TRPC4 act	TRPC6 inhibitor
O=[N+]([O-])c1ccc(C[n+]2cccc(O)c2)cc1	i	i	i	168*	i
CCOC(=O)C1=C(CNCCc2ccc(Cl)cc2)NC(=O)NC1c1cccc([N+](=O)[O-])c1 (stereo unspecified)	17*	i	i	i	i
CCC(=O)NC(=S)Nc1ccc(NC(=O)COc2ccc(Cl)c(C)c2)cc1	i	i	i	i	i
Fc1ccc(-c2nn(-c3ccccc3)cc2CNCc2ccccc2)cc1	i	i	i	96*	i
NCCCCCc1nnc(SCC(=O)Nc2cccc(Cl)c2)o1	i	i	i	i	i
CC1Cc2ccccc2N1C(=O)CN1CCCCC1 (stereo unspecified)	i	i	i	i	i
N#C/C(=C\c1ccc(O)cc1)c1nc2ccccc2o1	i	i	i	i	i
COc1ccc(S(=O)(=O)N2CCCCCC2)cc1C(=O)N(C)Cc1ccc(Cl)cc1Cl	26*	i	i	i	i
COc1cccc(NC(=S)N2CCCN(Cc3ccc(F)cc3)C2)c1	i	i	i	45*	i
CCOC(=O)C(=NC1CCS(=O)(=O)C1)NNc1ccccc1Cl (stereo unspecified)	47*	i	i	i	i
CCCCn1c(N)c(N(CC(C)C)C(=O)c2ccc(S(=O)(=O)N3CCCCC3)cc2)c(=O)[nH]c1=O	i	i	i	i	i
CN(C)C1C(=O)c2ccccc2C1=O	i	i	i	i	i
Cc1ccc(C)c(OCC(O)CN2CCN(CCN3C(=O)c4cccc5cccc(c45)C3=O)CC2)c1 (stereo unspecified)	i	i	i	i	-5.1*
CN(C(=O)COC(=O)c1sc2ccccc2c1Cl)C1CCCCC1	29*	i	i	i	i
O=C(CC(=O)Nc1cccc(Cl)c1Cl)Nc1cccc(Cl)c1Cl	i	i	i	i	i
COCC(C)NC(C(=O)Nc1ccc(C)c(Cl)c1)c1ccccc1 (stereo unspecified)	i	i	i	59*	i
Cc1ccccc1-c1nn(-c2ccc(F)cc2F)cc1CNCC(C)O (stereo unspecified)	i	i	i	i	i
CC(=O)c1ccc(N2CCN(C(=O)/C=C/c3ccc(S(=O)(=O)NCc4ccco4)cc3)CC2)cc1	12*	i	i	i	i
COc1ccc(C)c2sc(N(CCCN(C)C)C(=O)c3ccc(S(=O)(=O)N4CCc5ccccc5C4)cc3)nc12	i	i	i	i	i
COc1ccc(-n2c(-c3ccc(Br)cc3)c[n+]3c2CCCCC3)cc1	i	i	-6*	i	i
O=C(Nc1ccc(F)cc1)C(NC1CCCCC1)c1ccccc1 (stereo unspecified)	i	i	i	i	i
CSC1=NC2(CCCCC2)C2=C(CCCC2)N1	i	i	-6*	i	i
CCCOc1cccc(C(=O)NCCNC(=O)c2ccco2)c1	i	i	-6*	i	i
COc1ccc(/C(N)=N/OC(=O)c2ccco2)cc1OC	i	i	i	i	i
CC1N(C(=O)N2CCOCC2)CCN1S(=O)(=O)c1cccc(C(F)(F)F)c1 (stereo unspecified)	i	i	i	i	i
O=S(=O)(Nc1ccc(F)cc1)c1ccc(NS(=O)(=O)c2cccs2)cc1	11*	i	i	i	i
CCOC(=O)C1(CC2CCCCO2)CCN(Cc2cccnc2)CC1 (stereo unspecified)	i	i	i	i	i
Cn1c(=O)n(CCCO)c(=O)c2c1nc1n2CCCN1Cc1ccccc1	i	i	-6*	i	i
